Changes are numbered by the printed parent chain. Like-named read-outs stand apart in the source and are kept apart here.
Assays:
[1] = test system: HCN2 C-terminus; conditions: 10 and 25 µM HCN2 C-terminus, very high ligand levels; ref Ng et al., 2016; cited from earlier work
[2] = test system: HCN2 channel; conditions: cited from earlier work
[3] = target: T1, D634A HCN2 C-terminus (Mus musculus, UniProt O88703, D634A); test: ITC binding to D634A HCN2 C-terminus; conditions: for Kd: two-site model, mean ± SEM
T1 sequence (O88703 443-645 D634A): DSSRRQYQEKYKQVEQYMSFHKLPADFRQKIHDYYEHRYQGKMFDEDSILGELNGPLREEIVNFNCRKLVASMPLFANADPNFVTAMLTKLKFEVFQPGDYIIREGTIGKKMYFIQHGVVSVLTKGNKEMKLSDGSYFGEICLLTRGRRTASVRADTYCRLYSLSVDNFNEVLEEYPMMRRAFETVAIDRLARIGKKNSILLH
Method in brief: (§1)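 HCN2 C-linker/CNBD point mutant (residues 443–645) expressed from an HMT-tagged pET28 vector in Rosetta DE3 pLacI cells, induced 4 h. […] Integrated heats fitted to a one- or two-site independent binding model; ≥3 replicates.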

[4] = target: T2, I636D HCN2 C-terminus (Mus musculus, UniProt O88703, I636D); test: ITC binding to I636D HCN2 C-terminus
T2 sequence (O88703 443-645 I636D): T1 sequence (O88703 443-645 D634A) with A192D, I194D

[5] = target: T3, I636A HCN2 C-terminus (Mus musculus, UniProt O88703, I636A); test: ITC binding to I636A HCN2 C-terminus
T3 sequence (O88703 443-645 I636A): T1 sequence (O88703 443-645 D634A) with A192D, I194A

[6] = target: T4, I630A HCN2 C-terminus (Mus musculus, UniProt O88703, I630A); test: ITC binding to I630A HCN2 C-terminus; conditions: for Kd: two-site model, mean ± SEM
T4 sequence (O88703 443-645 I630A): T1 sequence (O88703 443-645 D634A) with I188A, A192D
Method in brief: as §1

[7] = target: T5, R635A HCN2 C-terminus (Mus musculus, UniProt O88703, R635A); test: ITC binding to R635A HCN2 C-terminus; conditions: stoichiometry, single-site model, four trials, three from Ng et al., 2016
T5 sequence (O88703 443-645 R635A): T1 sequence (O88703 443-645 D634A) with A192D, R193A

[8] = target: T6, K638A HCN2 C-terminus (Mus musculus, UniProt O88703, K638A); test: ITC binding to K638A HCN2 C-terminus
T6 sequence (O88703 443-645 K638A): T1 sequence (O88703 443-645 D634A) with A192D, K196A
Method in brief: as §1

[9] = target: T7, R632A-HMT HCN2 C-linker/CNBD (Mus musculus, UniProt O88703, R632A); test: ITC binding to R632A-HMT protein; conditions: two trials
T7 sequence (O88703 443-645 R632A): T1 sequence (O88703 443-645 D634A) with R190A, A192D

[10] = target: T8, T592A HCN2 C-terminus (Mus musculus, UniProt O88703, T592A); test: ITC binding to T592A HCN2 C-terminus
T8 sequence (O88703 443-645 T592A): T1 sequence (O88703 443-645 D634A) with T150A, A192D
Method in brief: as §1

[11] = target: T9, D631A HCN2 C-terminus (Mus musculus, UniProt O88703, D631A); test: ITC binding to D631A HCN2 C-terminus; conditions: for Kd: two-site model, mean ± SEM
T9 sequence (O88703 443-645 D631A): T1 sequence (O88703 443-645 D634A) with D189A, A192D

[12] = target: T10, R591A HCN2 C-terminus (Mus musculus, UniProt O88703, R591A); test: ITC binding to R591A HCN2 C-terminus
T10 sequence (O88703 443-645 R591A): T1 sequence (O88703 443-645 D634A) with R149A, A192D
Method in brief: as §1

[13] = target: T11, L633A HCN2 C-terminus (Mus musculus, UniProt O88703, L633A); test: ITC binding to L633A HCN2 C-terminus
T11 sequence (O88703 443-645 L633A): T1 sequence (O88703 443-645 D634A) with L191A, A192D
Method in brief: as §1

[14] = target: T12, wild-type HCN2 C-terminus (Mus musculus, UniProt O88703); test: ITC binding to wild-type HCN2 C-terminus; conditions: for n: Wild type, mean ± SEM
T12 sequence (O88703 443-645): T1 sequence (O88703 443-645 D634A) with A192D

[15] = target: T12, wild-type HCN2 C-terminus; conditions: previously found; ref Ng et al., 2016; cited from earlier work
[16] = stoichiometry of high-affinity event
[17] = stoichiometry of low-affinity event
[18] = high-affinity event, two-site model, mean ± SEM
[19] = low-affinity event, two-site model, mean ± SEM
[20] = read-out: Kd Site 1, model input from ITC
[21] = read-out: Kd Site 2, model input from ITC
[22] = read-out: Kd Site 3, model input from ITC
[23] = read-out: Kd Site 4, model input from ITC
[24] = single-site independent binding model, mean ± SEM
[25] = stoichiometry, single-site model
[26] = single-site independent binding model, mean ± SEM, c value <1
[27] = slope of ΔH at 10°C and 25°C, data of Chow et al., 2012

## Nc1ccn([C@@H]2O[C@@H]3COP(=O)(O)O[C@H]3[C@H]2O)c(=O)n1 [cCMP]
[1]
  promotion of tetramerization: not able to promote tetramerization
[2]
  agonist type: partial agonist

## cGMP
[3]; high-affinity event
  Kd: 0.54 ± 0.1 µM
[3]; low-affinity event
  Kd: 8.04 ± 1.32 µM
[3]; [16]
  n: 0.23 ± 0.04
[3]; [17]
  n: 0.87 ± 0.14
[4]; [18]
  Kd: 0.21 ± 0.07 µM
[4]; [19]
  Kd: 1.76 ± 0.51 µM
[4]; [20]
  Kd: 0.21 µM
[4]; [21]
  Kd: 1.76 µM
[4]; [22]
  Kd: 1.76 µM
[4]; [23]
  Kd: 1.76 µM
[4]; [16]
  n: 0.18 ± 0.04
[4]; [17]
  n: 0.56 ± 0.08
[5]; [18]
  Kd: 0.24 ± 0.02 µM
[5]; [19]
  Kd: 3.23 ± 0.15 µM
[5]; [20]
  Kd: 0.24 µM
[5]; [21]
  Kd: 3.23 µM
[5]; [22]
  Kd: 3.23 µM
[5]; [23]
  Kd: 3.23 µM
[5]; [16]
  n: 0.23 ± 0.01
[5]; [17]
  n: 0.44 ± 0.02
[6]; high-affinity event
  Kd: 0.49 ± 0.11 µM
[6]; low-affinity event
  Kd: 7.78 ± 0.31 µM
[6]; [16]
  n: 0.24 ± 0.05
[6]; [17]
  n: 0.44 ± 0.05
[7]
  n: 0.67 ± 0.09
[8]; [24]
  Kd: 14.7 ± 2.04 µM
[8]; [25]
  n: 0.47 ± 0.09
[9]
  binding to R632A-HMT protein: not detected
[10]; [26]
  Kd: 184 ± 2.69 µM
[10]; [25]
  n: 0.20 ± 0.03
[11]; high-affinity event
  Kd: 0.21 ± 0.06 µM
[11]; low-affinity event
  Kd: 4.78 ± 0.88 µM
[11]; [16]
  n: 0.20 ± 0.03
[11]; [17]
  n: 0.63 ± 0.09
[12]; [26]
  Kd: 322 ± 26.7 µM
[12]; [25]
  n: 2.15E-5 ± 9.20E-6
[13]; [24]
  Kd: 16.5 ± 3.2 µM
[13]; [25]
  n: 0.74 ± 0.09
[14]; [16]
  n: 0.21 ± 0.01
[14]; [17]
  n: 0.27 ± 0.01
[14]; found here
  fold difference between low- and high-affinity binding: 3 fold
[14]; wild-type HCN2 C-terminus
  increase of the high-affinity Kd compared with cAMP binding: threefold
  increase of the low-affinity Kd compared with cAMP binding: ~3.4 fold
[15]
  fold difference between low- and high-affinity binding: 2.3 fold

## cAMP
[3]; [16]
  n: 0.26 ± 0.03
[3]; [17]
  n: 0.81 ± 0.03
[4]; [16]
  n: 0.56 ± 0.07
[4]; [17]
  n: 0.82 ± 0.02
[5]; [16]
  n: 0.36 ± 0.01
[5]; [17]
  n: 0.60 ± 0.03
[6]; [16]
  n: 0.28± 0.03
[6]; [17]
  n: 0.69 ± 0.07
[8]; [16]
  n: 0.38 ± 0.04
[8]; [17]
  n: 0.50 ± 0.03
[9]
  binding to R632A-HMT protein: not detected
[10]; [16]
  n: 0.23 ± 0.01
[10]; [17]
  n: 0.56 ± 0.06
[11]; [16]
  n: 0.21 ± 0.02
[11]; [17]
  n: 0.56 ± 0.04
[12]; [16]
  n: 0.35 ± 0.02
[12]; [17]
  n: 0.70 ± 0.09
[13]; [16]
  n: 0.41 ± 0.02
[13]; [17]
  n: 0.69 ± 0.05
[14]; [16]
  n: 0.33 ± 0.02
[14]; [17]
  n: 0.66 ± 0.09
[14]; [27]
  ΔCp, high-affinity binding: −159 cal/mol/°C
  ΔCp, low-affinity binding: −898 cal/mol/°C
[2]
  Hill coefficient: ~1
[2]; read-out: EC50 determined by the Hill equation
  EC50: ~0.1 µM

## O=c1[nH]cnc2c1ncn2[C@@H]1O[C@@H]2COP(=O)(O)O[C@H]2[C@H]1O [cIMP]
[1]
  promotion of tetramerization: not able to promote tetramerization
[2]
  agonist type: partial agonist

From article PMC6785730 (The Journal of General Physiology, 2019)
